The record followed here is the RNAGym collection of RNA variant scans (doi:10.1126/science.aae0568).

Fewer inactive variants are shown than the library holds.

The chains are these.
B1: tRNA (parent)
chain: GUUCCGUUGGCGUAAUGGUAACGCGUCUCCCUCCUAAGGAGAAGACUGCGGGUUCGAGUCCCGUACGGAACG

In this data set the parent is B1. Kind of data set: yeast fitness relative to wild type (ratio to wild type); higher = fitter; tRNA-Arg(CCU), competitive growth, 37 C, YPD. The essentials:
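A pool of Saccharomyces cerevisiae strains, each with a tRNA-Arg(CCU) gene variant at the native genomic locus, was competed in YPD at 37°C for 24 hours across six parallel replicates. The variants had been chemically synthesised at a 3% per-site mutation rate over 69 sites, and gene amplicons before and after competition were read by 100-nucleotide paired-end sequencing. Darwinian fitness relative to wild type rested on changes in genotype frequencies. Genotypes required ≥ 100 starting reads, and estimates < 0.5 were set to 0.5.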
With GUUCCGUUGGCGUAAUGGUAACGCGUCUCCCUCCUAGGGAGAAGACUGCGGGUUCGAGUCCAGUACGGAACG [A37G C62A], the yeast fitness came to 0.582.
Consider GUUCCGUUGGCGUAAUGGUAACGCGUCUCCCUCCUACGGAGAAGACUGCGGGUUAGAGUCCCGUCCGGAACG [A37C C55A A65C], for which the yeast fitness worked out at 0.603.
As for GUUCCGUUGGCGUAAUGGUAACGCGUCUCCCUCCUACGGAGAAGACUGCGAGUUCGAGUCCCGUACGGAACG [A37C G51A], the yeast fitness was 0.605.
As for GUUCCGUUGGCGUAAUGGUAACGCGUCUCCCUCCUACGGAGAAGACUGCGGGUUCGAGUCCAGUACGGAACG [A37C C62A], the figure is 0.874.
Take GUUCCGUUGGCGUAAUGGUAACGCGUCUCCCUCCUACGGAGAAGACAGCGGGUUCGAAUCCCGUACGGAACG [A37C U47A G58A]: the yeast fitness was at most 0.5.
For GUUCCGUUGGCGUAAUGGUAACGCGUCUCCCUCCUAGGGAGUAGACUGCGGGUUCGAGUCCAGUCCGGAACG [A37G A42U C62A A65C] the value was at most 0.5; for GUUCCGUUGGCGUAAUGGUAACGCGUCUCCCUCCUAGGGAGCAGACUGCGGGUUCGAGUCCCGUUCGGCACG [A37G A42C A65U A69C], at most 0.5; for GUUCCGUUGGCGUAAUGGUAACGCGUCUCCCUCCUACGGAGAAGACUGCGAGCUCGAGUCCAGUACGGAACG [A37C G51A U53C C62A], at most 0.5.
As for GUUCCGUUGGCGUAAUGGUAACGCGUCUCCCUCCUACGGAGAAGACUGGGGGUUCGCGUCCCGUACGGAACG [A37C C49G A57C], the figure is at most 0.5.
As for GUUCCGUUGGCGUAAUGGUAACGCGUCUCCCUCCUACGGAGAAGACUGUGGGUUAGAGUACCGUACGGAACG [A37C C49U C55A C60A], the figure is at most 0.5; as for GUUCCGUUGGCGUAAUGGUAACGCGUCUCCCUCCUACGGAGAAGAGUGCGGGUUCGAGUCCUGUACGGUACG [A37C C46G C62U A69U], 0.673; as for GUUCCGUUGGCGUAAUGGUAACGCGUCUCCCUCCUAGGGAGAAGACUGCGGGUUCGAGUCCCGUACGGAUCG [A37G A70U], 0.741.
On to GUUCCGUUGGCGUAAUGGUAACGCGUCUCCCUCCUAGGGAGAAGACUGCGGGUUCGAGUCCCGUACGGCACG [A37G A69C], for which the yeast fitness is 0.97.
In the case of GUUCCGUUGGCGUAAUGGUAACGCGUCUCCCUCCUAGGGAGUAGACUCUGGGUUCGAGUCCCGUGCGGAACG [A37G A42U G48C C49U A65G], the yeast fitness is at most 0.5.
For the variant GUUCCGUUGGCGUAAUGGUAACGCGUCUCCCUCCUACGGAGAAGACUGCGGGUUCGAGUCCCGUAAGGAACG [A37C C66A], the yeast fitness came out at 0.659.
Regarding GUUCCGUUGGCGUAAUGGUAACGCGUCUCCCUCCUACGGAGAACACUGCGGCUUCGAAUCCCGUACGGAACG [A37C G44C G52C G58A], the yeast fitness was at most 0.5.
As for GUUCCGUUGGCGUAAUGGUAACGCGUCUCCCUCCUACGGAGAAGACUGGGGGUUCGAGUCCCGUACGGACCG [A37C C49G A70C], the figure is at most 0.5.
With GUUCCGUUGGCGUAAUGGUAACGCGUCUCCCUCCUAGGGAGAAGACUGCGGGUUAGAGUCCCGUACAGAACG [A37G C55A G67A], the yeast fitness was at most 0.5.
Consider GUUCCGUUGGCGUAAUGGUAACGCGUCUCCCUCCUAGGGAGAAGAGUGCGGGUUCAAGUCCCGUACGGAACG [A37G C46G G56A], for which the yeast fitness was 0.624.
For GUUCCGUUGGCGUAAUGGUAACGCGUCUCCCUCCUACGGAGAAGACUGCGGGUUGGAGUCCCGUACGGAACG [A37C C55G] the value was 0.607; for GUUCCGUUGGCGUAAUGGUAACGCGUCUCCCUCCUACGGAGAAGACUGCGGGUUCGAGUUCCGUACAGAACG [A37C C60U G67A], 0.522.
As for GUUCCGUUGGCGUAAUGGUAACGCGUCUCCCUCCUACGGAGAAGAUUGCGGGCUCGAGUCCCGUACGGAACG [A37C C46U U53C], the figure is at most 0.5; as for GUUCCGUUGGCGUAAUGGUAACGCGUCUCCCUCCUACGGAGAAGACCGCGAGUUCGAGUCCCGUACGGAACG [A37C U47C G51A], at most 0.5.
For GUUCCGUUGGCGUAAUGGUAACGCGUCUCCCUCCUAGGAAGAAGCCUGCGGGUUCGAGUCCCGUACGGAACG [A37G G39A A45C] the value was 0.635.
Regarding GUUCCGUUGGCGUAAUGGUAACGCGUCUCCCUCCUAGGAAGAAGACUGCGGGUUCGAGUCCCGUACGGAACG [A37G G39A], the yeast fitness worked out at 0.638.
For GUUCCGUUGGCGUAAUGGUAACGCGUCUCCCUCCUACGGAGAAGACUGCGGGUUCGAGUCCCCUACGGCACG [A37C G63C A69C] the value was at most 0.5.
As for GUUCCGUUGGCGUAAUGGUAACGCGUCUCCCUCCUAGGGGGAAGACUGCGGGUUCGAGUCCCGUACGGAACG [A37G A40G], the figure is 0.912; as for GUUCCGUUGGCGUAAUGGUAACGCGUCUCCCUCCUAGGGCGAAGACUGCGGGUUCGAGUCCCGUACGGAACG [A37G A40C], 0.685; as for GUUCCGUUGGCGUAAUGGUAACGCGUCUCCCUCCUACGGAGAAGAUUGCGGGUUCGAGUCCCGUCCGAAACG [A37C C46U A65C G68A], at most 0.5.
As for GUUCCGUUGGCGUAAUGGUAACGCGUCUCCCUCCUACAGAGAAGACUGCGGGUUCGAGUCCCGUAUGGAACG [A37C G38A C66U], the figure is 0.587; as for GUUCCGUUGGCGUAAUGGUAACGCGUCUCCCUCCUACGGAGAAGAGUGCGGGUUCGAGUCCUGUACGGAACG [A37C C46G C62U], 0.872.
Take GUUCCGUUGGCGUAAUGGUAACGCGUCUCCCUCCUAGGGAGAAGACUGCGGGUUCGGGUCCCGCACGGAACG [A37G A57G U64C]: the yeast fitness was at most 0.5.
As for GUUCCGUUGGCGUAAUGGUAACGCGUCUCCCUCCUAGGGAGAAGACUGCGGGUUCGAGUCUCGUACGGAACG [A37G C61U], the figure is 0.785; as for GUUCCGUUGGCGUAAUGGUAACGCGUCUCCCUCCUAGGGAGCAGACUGCGGGUUCGAGUCCCGUACGGAACG [A37G A42C], 0.806; as for GUUCCGUUGGCGUAAUGGUAACGCGUCUCCCUCCUAGGGAGAAGACUGGGGGUUUCAGUCCCGUACGAAACG [A37G C49G C55U G56C G68A], at most 0.5.
For GUUCCGUUGGCGUAAUGGUAACGCGUCUCCCUCCUACGGAGAAGACUACGGGUUCGAGUCCCGUACGGAACG [A37C G48A] the value was 0.779; for GUUCCGUUGGCGUAAUGGUAACGCGUCUCCCUCCUACGGAGAAGACUCCGGGUUCGAGUCCCGUACGGAACG [A37C G48C], 0.751.
For GUUCCGUUGGCGUAAUGGUAACGCGUCUCCCUCCUACGCAGAAGACUGCGGGUUCGAGUCCCGUACGGAACG [A37C G39C] the value was 0.534.
